Assay results pooled from the literature.
Each line is one published result; the experiments were not run side by side.
Target: Mitogen-activated protein kinase kinase kinase 19 (MAP3K19, Homo sapiens, UniProt Q56UN5)
Sequence (Q56UN5 1-1328, as in one of the studies): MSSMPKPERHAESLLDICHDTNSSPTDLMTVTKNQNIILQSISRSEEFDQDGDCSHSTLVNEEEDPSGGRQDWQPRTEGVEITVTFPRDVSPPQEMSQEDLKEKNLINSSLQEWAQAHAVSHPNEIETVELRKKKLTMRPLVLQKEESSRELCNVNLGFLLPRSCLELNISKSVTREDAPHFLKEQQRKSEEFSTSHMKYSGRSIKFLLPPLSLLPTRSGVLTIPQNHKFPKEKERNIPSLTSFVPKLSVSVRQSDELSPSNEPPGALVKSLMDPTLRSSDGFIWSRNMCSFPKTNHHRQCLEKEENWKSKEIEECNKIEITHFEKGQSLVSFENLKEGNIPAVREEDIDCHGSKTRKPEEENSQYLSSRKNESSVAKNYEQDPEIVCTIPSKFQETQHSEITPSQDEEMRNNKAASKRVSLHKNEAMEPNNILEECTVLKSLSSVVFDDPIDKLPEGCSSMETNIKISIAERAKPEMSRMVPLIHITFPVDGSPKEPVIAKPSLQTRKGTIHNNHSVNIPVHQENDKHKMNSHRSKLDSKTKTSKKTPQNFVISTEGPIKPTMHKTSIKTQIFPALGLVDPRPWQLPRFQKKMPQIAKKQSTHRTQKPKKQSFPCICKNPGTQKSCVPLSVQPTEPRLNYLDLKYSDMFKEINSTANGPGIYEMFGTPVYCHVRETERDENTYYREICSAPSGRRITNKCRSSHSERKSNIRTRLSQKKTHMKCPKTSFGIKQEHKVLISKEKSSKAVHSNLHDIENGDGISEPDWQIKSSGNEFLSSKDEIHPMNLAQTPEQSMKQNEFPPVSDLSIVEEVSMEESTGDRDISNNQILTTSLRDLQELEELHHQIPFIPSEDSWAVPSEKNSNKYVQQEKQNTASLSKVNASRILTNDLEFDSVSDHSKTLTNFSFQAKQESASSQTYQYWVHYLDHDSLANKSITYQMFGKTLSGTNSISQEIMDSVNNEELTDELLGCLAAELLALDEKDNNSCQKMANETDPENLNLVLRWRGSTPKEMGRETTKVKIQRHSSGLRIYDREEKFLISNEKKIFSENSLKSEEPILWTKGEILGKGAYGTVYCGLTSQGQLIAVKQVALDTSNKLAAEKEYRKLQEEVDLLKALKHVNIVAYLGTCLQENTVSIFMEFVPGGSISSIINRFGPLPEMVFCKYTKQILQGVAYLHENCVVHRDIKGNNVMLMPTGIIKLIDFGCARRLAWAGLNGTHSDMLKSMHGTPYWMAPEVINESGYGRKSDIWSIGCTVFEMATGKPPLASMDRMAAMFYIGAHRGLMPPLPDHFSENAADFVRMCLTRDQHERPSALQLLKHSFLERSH

SMILES	assay	setting	remaining binding [%]
CCN1CCN(Cc2ccc(C(=O)Nc3ccc(C)c(Oc4ccc5c(c4)CC(=O)N5)c3)cc2C(F)(F)F)CC1	binding, competition with immobilised ligand	1 µM	100
O=C(NCCCN1CCOCC1)c1ccc(Nc2ncc(Cl)c(-c3ccc(Cl)s3)n2)cc1	binding, competition with immobilised ligand	1 µM	0
O=C(NCC1CCOCC1)c1n[nH]cc1NC(=O)c1c(F)cccc1F	binding, competition with immobilised ligand	1 µM	52
Cc1cc(-n2nc(Cc3cc(F)cc(C(F)(F)F)c3)nc2C)ccc1C(N)=O	cell-free assay, competition with immobilised ligand	1 µM	98
F[C@@H]1CCN(c2nccc(-c3cnn4ncccc34)n2)C1	binding	1 µM	89
COc1cnc(Nc2cccc(S(N)(=O)=O)c2)nc1N1CCN(c2ccccc2)CC1	binding, competition with immobilised ligand	1 µM	71
Cc1nc(C2CCN(C(=O)c3ccc(OC(F)(F)F)cc3N)CC2)c2ncc(N3CCN(C)CC3)cc2n1	cell-free assay, competition with immobilised ligand	1 µM	79
COc1ccnn2ncc(-c3ccnc(N(C)C)n3)c12	binding	1 µM	54
COc1ncc2cc3ccccc3nc2c1C#N	cell-free assay, competition with immobilised ligand	5 µM	81
N[C@@H]1CCN(c2nccc(-c3cnn4ncccc34)n2)C1	binding	1 µM	76
O=C(NCCCN1CCOCC1)c1ccc(Nc2nccc(-c3cc4ccccc4s3)n2)cc1	binding, competition with immobilised ligand	1 µM	0.1
CC1CCCN1c1nccc(-c2cnn3ncccc23)n1 (centres unmarked)	binding	1 µM	95
CO[C@H]1CC[C@H](CNc2ccc(S(=O)(=O)NC(=O)c3ccc(N4CCN(CC5=C(c6ccc(Cl)cc6)CC(C)(C)CC5)CC4)cc3Oc3cnc4[nH]ccc4c3)cc2[N+](=O)[O-])CC1	cell-free assay, competition with immobilised ligand	1 µM	64
O=C(c1ccc(Nc2ncc(Cl)c(-c3cc4ccccc4s3)n2)cc1)N1CCC(N2CCCC2)CC1	binding, competition with immobilised ligand	1 µM	0
Cc1cc(NC(=O)c2cccc(S(F)(F)(F)(F)F)c2)cc(-n2ccn3nc(-c4cccnc4)cc23)c1	cell-free assay, competition with immobilised ligand	1 µM	100
Cc1cnn2ncc(-c3ccnc(N(C)C)n3)c2c1	binding	1 µM	75
CC(=O)N1CCC(c2ccc(C(=O)NC3=NCCN3)cc2C(F)(F)F)CC1	cell-free assay, competition with immobilised ligand	1 µM	100
CN(C)c1nccc(-c2cnn3ncccc23)n1	binding	1 µM	50
COc1cnc(Nc2cccc(S(N)(=O)=O)c2)nc1N1CCN(c2ccccc2)C(=O)C1	binding, competition with immobilised ligand	1 µM	32
O=C(NCCCC1CCCCC1)c1ccc(CNC(=O)c2cnn(-c3ccccc3)c2C(F)(F)F)cc1	cell-free assay, competition with immobilised ligand	0.1 µM	89
